The record followed here is ChEMBL document CHEMBL1122315, “1,2-Dihydropyrido[3,4-b]pyrazines: structure-activity relationships” (1983).

In test [1] the test system is P388. Briefly: antitumor activity against lymphocyte leukemia P388 in mice as percentage of increase in life span for 1 day schedule. It counts as functional, Mus musculus. In outline: (§1)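 Mice bearing lymphocytic leukemia P388 were treated. The value is the percent increase in life span at the highest nontoxic dose tested.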
Test [2] relates to L1210. Nature of the test: inhibition of proliferation of cultured lymphoid leukemia L1210 cells during 48 hr. The class given is functional. The conditions noted are these: Mus musculus, L1210, 48 h, read-out: ID50. In outline: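 Cultured L1210 cells were exposed to agent for 48 h. The value is the concentration that holds proliferation to 50% of untreated control.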
For test [3], the system named is L1210. Nature of the test: Fraction of the cell population of cultured lymphoid leukemia L1210 cells in mitosis after 24 hr; at the concentration of 0.3 uM. The class given is functional, Mus musculus.
Test [4] relates to P388. Nature of the test: antitumor activity against lymphocyte leukemia P388 in mice as percentage of increase in life span for 1-5 days schedule (values in the parenthesen indicates dose). The class given is functional, Mus musculus. The method, boiled down:
as §1

For test [5], the system named is P388. Nature of the test: antitumor activity against lymphocyte leukemia P388 in mice as percentage of increase in life span for 30th day survivor, 1-5 days schedule. The class given is functional, Mus musculus.
In test [6] the test system is L1210. Nature of the test: Fraction of the cell population of cultured lymphoid leukemia L1210 cells in mitosis after 12 hr. The class given is functional, Mus musculus.
In a further test the test system is KB. Briefly: Inhibition of colony formation of KB human epidermoid carcinoma cells. The class given is functional. The conditions noted are these: read-out: ED50 (the source's name).
The test system of test [7] is L1210. Nature of the test: Antitumor activity against lymphoid leukemia L1210 in mice for 1-9 days schedule. The class given is functional, Mus musculus. The method, boiled down:
(§2)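 Mice bearing L1210 leukemia; the read-out is the percent increase in life span, reported at the highest nontoxic dose tested. Toxic doses are flagged separately.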

Test [8] has as its system L1210. Nature of the test: Antitumor activity against lymphoid leukemia L1210 in mice for 1 day schedule. It counts as functional, Mus musculus. The method, boiled down: as §2
The test system of test [9] is L1210. Briefly: Fraction of the cell population of cultured lymphoid leukemia L1210 cells in mitosis after 12 hr; at the concentration of 0.3 uM. The class given is functional, Mus musculus.
Test [10] concerns L1210. Nature of the test: Fraction of the cell population of cultured lymphoid leukemia L1210 cells in mitosis after 12 hr; at the concentration of 0.01 uM. It counts as functional, Mus musculus.
Test [11] deals with L1210. Nature of the test: Fraction of the cell population of cultured lymphoid leukemia L1210 cells in mitosis after 12 hr; at the concentration of 0.03 uM. The class given is functional, Mus musculus.
Test [12] deals with L1210. Briefly: Fraction of the cell population of cultured lymphoid leukemia L1210 cells in mitosis after 24 hr. The class given is functional, Mus musculus.
For the next test, the system named is HEp-2 (Homo sapiens). Nature of the test: Inhibition of colony formation of human epidermoid carcinoma no. 2 (HEp-2) cells. The conditions noted are these: read-out: ED50 (the source's name).
Test [13] concerns P388. Briefly: antitumor activity against lymphocyte leukemia P388 in mice as percentage of increase in life span for 1-9 days schedule. It counts as functional, Mus musculus. The method, boiled down: as §1
Test [14] has as its system L1210. Briefly: Fraction of the cell population of cultured lymphoid leukemia L1210 cells in mitosis after 12 hr; at the concentration of 0.1 uM. The class given is functional, Mus musculus.
Test [15] has as its system P388. Briefly: antitumor activity against lymphocyte leukemia P388 in mice as percentage of increase in life span for 1-9 days schedule. (values in the parenthesen indicates dose). It counts as functional, Mus musculus. The method, boiled down: as §1
Test [16] deals with L1210. Briefly: Fraction of the cell population of cultured lymphoid leukemia L1210 cells in mitosis after 12 hr at the concentration of 0.03 uM. The class given is functional, Mus musculus.
Test [17] deals with L1210. Briefly: Fraction of the cell population of cultured lymphoid leukemia L1210 cells in mitosis after 24 hr at the concentration of 0.3 uM. It counts as functional, Mus musculus.

SMILES strings stand for the structures. Where only a bound is given, the exact number is not on record here.

Usually ILS stands for the gain in survival time of treated over control animals, in per cent. High values mean much gain in survival, low ones little gain in survival. `CCOC(=O)Nc1cc2ncc(-c3ccccc3)nc2c(N)n1` returned an ILS in the test with P388 [1] of 0%. In the test on L1210 [2], the IC50 is over 0.3 µM. In addition, the Mitotic index with L1210 [3] is listed as 0.02.

For the compound `CCOC(=O)Nc1cc2c(c(N)n1)N=C(c1ccc3ccccc3c1)CN2`, the “ILS (mg/kg)” value in the test with P388 [4] amounted to 53%. In addition, the ILS with P388 [5] came out at 66%. Also, the IC50 with L1210 [2] turned out to be 0.006 µM. Moreover, the Mitotic index in the test with L1210 [6] was 0.6.

As for `CCOC(=O)Nc1cc(N(C)CC(O)c2ccccc2)c(N)c(N)n1` (centres undefined), the ILS in the test with P388 [1] amounted to 0%. The IC50 in the test with L1210 [2] was over 0.3 µM.

Consider `CCOC(=O)Nc1cc(N)c2c(n1)NCC(CN(C)c1ccc(C(=O)OC)cc1)=N2`, for which, in the test on KB, the EC50 is 24 µM. Moreover, the ILS in the test with L1210 [7] and in the test on L1210 [8] was 0% throughout.

In the case of `COC(=O)c1ccc(N(C)CC2=Nc3c(N)nc(N)nc3NC2)cc1`, the EC50 in the test on KB is 21 µM.

For the compound `CCOC(=O)Nc1cc2c(c(N)n1)N=C(c1ccc(-c3ccccc3)cc1)CN2`, the Mitotic index in the test with L1210 [9] came out at 0.42; in the test on L1210 [10], 0.65. The ILS in the test with P388 [1] was 36%. In addition, the IC50 with L1210 [2] amounted to 0.0061 µM.

On to `CCOC(=O)Nc1cc2ncc(-c3ccc(C(F)(F)F)cc3)nc2c(N)n1`, for which the IC50 in the test with L1210 [2] was over 0.3 µM.

For the compound `CCOC(=O)Nc1cc2c(c(N)n1)N=C(CN(C)c1ccccc1)CN2`, the ILS in the test with P388 [1] was 114%. The Mitotic index with L1210 [11] stood at 0.77; in the test with L1210 [12], 0.8. In the test on L1210 [2], the IC50 is 0.0084 µM.

In the test on P388 [1], `CCOC(=O)Nc1cc2c(c(N)n1)N=C(CCc1ccccc1)CN2` yielded an ILS of 29%. Also, the IC50 in the test on L1210 [2] is 0.013 µM. Further, the Mitotic index in the test with L1210 [3] was 0.33.

Turning to `COC(=O)c1ccc(N(C)CC2=Nc3c(cc(N)nc3Cl)NC2)cc1`, the EC50 with KB is over 100 µM.

Regarding `CCOC(=O)Nc1cc2ncc(CNc3ccc(C(=O)OCC)cc3)nc2c(N)n1`, the EC50 in the test on HEp-2 (Homo sapiens) amounted to 42 µM.

Turning to `CCOC(=O)Nc1cc2ncc(C(=O)N(C)c3ccccc3)nc2c(N)n1`, the EC50 with KB was over 100 µM. This compound gave an ILS in the test on L1210 [8] of 0%.

Consider `CCOC(=O)c1ccc(NCC2=Nc3c(N)nc(N)nc3NC2)cc1`, for which the EC50 in the test on KB was 10 µM. In addition, the increase in life span (ILS) was determined as 0% with L1210 [7] and 8% in the test on L1210 [8].

As to `CCOC(=O)Nc1cc(N)c2nc(CN(C)c3ccc(C(=O)OC)cc3)cnc2n1`, the EC50 with KB is 240 µM. Besides, the ILS in the test on L1210 [7] and with L1210 [8] was 0% throughout.

Take `CN(Cc1cnc2cc(N)nc(N)c2n1)c1ccccc1`: the EC50 with KB is over 100 µM. Further, the ILS in the test on L1210 [7] and in the test on L1210 [8] was 0% in each case.

As to `CCOC(=O)c1ccc(NCc2cnc3nc(N)nc(N)c3n2)cc1`, the EC50 with KB is 17 µM. In addition, the ILS with L1210 [7] and in the test on L1210 [8] was 0% throughout.

For `COC(=O)c1ccc(N(C)Cc2cnc3nc(N)nc(N)c3n2)cc1`, the EC50 with KB was found to be 19 µM. Further, the ILS with L1210 [7] amounted to 2%; in the test with L1210 [8], 3%.

As for `CCOC(=O)Nc1cc2c(c(O)n1)N=C(CN(C)c1ccc(C(=O)OC)cc1)CN2`, the EC50 in the test on KB was determined as 8 µM. The compound also displayed an ILS with L1210 [8] of 2%.

For `CN(CC1=Nc2c(cc(N)nc2N)NC1)c1ccccc1`, the Mitotic index with L1210 [9] stood at 0.61; with L1210 [14] it was 0.44. In the test with P388 [13], the ILS was 30%. Moreover, the IC50 in the test with L1210 [2] is 0.0058 µM.

`CCOC(=O)Nc1cc2c(c(NC(=O)OCC)n1)N=C(CN(C)c1ccccc1)CN2`: the ILS is 14% in the test on L1210 [7] and 46% in the test on L1210 [8]. Further, in the test with HEp-2 (Homo sapiens), the EC50 amounted to 1.2 µM.

As to `CCOC(=O)Nc1cc2c(c(NC(=O)OCC)n1)N=C(C)CN2`, the EC50 in the test on KB came to 91 µM. In addition, the ILS in the test with L1210 [8] was 0%.

`CCOC(=O)Nc1cc2ncc(CN(C)c3ccc(C(=O)OC)cc3)nc2c(N)n1`: the EC50 in the test with HEp-2 (Homo sapiens) came to 19 µM.

As to `CCOC(=O)Nc1cc2c(c(N)n1)NC(CN(C)c1ccccc1)CN2` (centres undefined), in the test on KB, the EC50 was 0.6 µM. The ILS in the test with L1210 [8] worked out at 10%.

As for `CCOC(=O)Nc1cc2ncc(CN(C)c3ccccc3)nc2c(N)n1`, in the test with KB, the EC50 is 0.67 µM.

Turning to `CN(CC1=Nc2c(cc(N)nc2S)NC1)c1ccc(C(=O)O)cc1`, in the test on KB, the EC50 came to 29 µM.

As to `CCOC(=O)Nc1cc2c(c(N)n1)N=C(c1ccc(C(F)(F)F)cc1)CN2`, in the test on P388 [15], the “ILS (mg/kg)” value came out at 17%. Further, in the test on P388 [1], the ILS is listed as 0%. Further, in the test with L1210 [2], the IC50 is 0.15 µM. The compound also returned a Mitotic index in the test on L1210 [3] of 0.01.

In the case of `CCOC(=O)Nc1ccc(/N=C/c2ccccc2)cn1`, in the test with P388 [1], the ILS is given as 0%. Moreover, the IC50 with L1210 [2] was over 0.3 µM.

`CCOC(=O)Nc1cc2c(c(N)n1)N=C(c1ccccc1)CN2C` came in with a Mitotic index in the test with L1210 [9] of 0.68. Further, the ILS with P388 [1] turned out to be 12%. Also, the IC50 with L1210 [2] was determined as 0.16 µM.

In the case of `CCOC(=O)Nc1ccc(/N=C(/C=C(/O)OCC)c2ccccc2)c(N)n1`, in the test with L1210 [2], the IC50 was over 0.3 µM. The Mitotic index with L1210 [3] stood at 0.03.

Regarding `CCOC(=O)Nc1cc2c(c(N)n1)N=C(c1ccccc1)C(C)N2` (centres undefined), the “ILS (mg/kg)” value with P388 [4] is 75%. The compound also registered an ILS with P388 [1] of 54%. The IC50 in the test on L1210 [2] was found to be 0.00051 µM.

With `CCOC(=O)Nc1cc2c(c(N)n1)N=C(c1ccccc1)CN2`, the Mitotic index with L1210 [16] is on record as 0.65; in the test on L1210 [17], 0.54. The “ILS (mg/kg)” value with P388 [15] is on record as 51%. The same compound gave an ILS in the test with P388 [1] of 55%. The IC50 in the test with L1210 [2] came to 0.0047 µM.
